Here are results for 22 compounds from ChEMBL document CHEMBL1146113, “Synthesis and SAR of heteroaryl-phenyl-substituted pyrazole derivatives as highly selective and potent canine COX-2 inhibitors” (Bioorg Med Chem Lett, 2006).

Molecules are shown by their SMILES. Some results are limits rather than exact numbers.

Series [1] has as its target T1, Prostaglandin G/H synthase 1 (Canis lupus familiaris, UniProt Q8HZR1).
T1 sequence (Q8HZR1 whole entry): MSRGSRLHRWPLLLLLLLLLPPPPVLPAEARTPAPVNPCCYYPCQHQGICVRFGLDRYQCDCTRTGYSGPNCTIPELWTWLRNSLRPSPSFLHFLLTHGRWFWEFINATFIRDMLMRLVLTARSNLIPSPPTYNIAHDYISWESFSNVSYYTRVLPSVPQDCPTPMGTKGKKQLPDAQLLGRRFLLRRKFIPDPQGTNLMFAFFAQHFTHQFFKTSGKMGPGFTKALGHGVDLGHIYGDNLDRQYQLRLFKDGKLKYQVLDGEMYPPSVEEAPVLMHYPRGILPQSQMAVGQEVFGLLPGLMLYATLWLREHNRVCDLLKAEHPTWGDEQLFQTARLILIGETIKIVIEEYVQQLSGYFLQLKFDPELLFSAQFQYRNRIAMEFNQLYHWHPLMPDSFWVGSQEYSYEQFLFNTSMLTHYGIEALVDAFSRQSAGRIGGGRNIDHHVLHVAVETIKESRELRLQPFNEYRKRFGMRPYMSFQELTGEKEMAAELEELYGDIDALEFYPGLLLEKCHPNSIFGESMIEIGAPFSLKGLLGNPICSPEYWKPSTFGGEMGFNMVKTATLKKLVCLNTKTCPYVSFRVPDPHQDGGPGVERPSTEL
The series can be described thus: Inhibition of COX1 in canine whole blood. Put shortly: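 Canine whole blood incubated with drug for 1 h at 37 °C, with drug-free samples as maximum TXB2 controls. EDTA (0.3% final) then added and serum collected and frozen. COX-1 activity read as TXB2 production by EIA, with samples diluted 1/10,000.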

Series [2] deals with T2, Cyclooxygenase-2 (Canis lupus familiaris, UniProt Q8SPQ9).
T2 sequence (Q8SPQ9 whole entry): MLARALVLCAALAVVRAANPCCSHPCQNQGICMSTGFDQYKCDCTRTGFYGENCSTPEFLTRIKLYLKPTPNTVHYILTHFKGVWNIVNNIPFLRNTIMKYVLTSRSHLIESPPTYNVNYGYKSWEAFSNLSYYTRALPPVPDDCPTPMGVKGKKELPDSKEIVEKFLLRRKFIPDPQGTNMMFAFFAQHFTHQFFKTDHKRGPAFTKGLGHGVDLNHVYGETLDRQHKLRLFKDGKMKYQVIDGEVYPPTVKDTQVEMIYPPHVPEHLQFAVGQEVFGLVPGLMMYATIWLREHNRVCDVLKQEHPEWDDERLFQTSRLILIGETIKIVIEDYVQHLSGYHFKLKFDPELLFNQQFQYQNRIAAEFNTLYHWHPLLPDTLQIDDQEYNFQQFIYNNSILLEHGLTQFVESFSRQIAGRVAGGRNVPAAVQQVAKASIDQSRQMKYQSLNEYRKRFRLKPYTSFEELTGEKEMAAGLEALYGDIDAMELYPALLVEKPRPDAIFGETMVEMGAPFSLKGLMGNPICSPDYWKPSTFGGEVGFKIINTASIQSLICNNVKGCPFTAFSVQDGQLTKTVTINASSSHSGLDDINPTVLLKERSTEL
Kind of series: Inhibition of COX2 in canine whole blood. The format is tissue-based. The method in brief: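 Heparinized canine whole blood incubated overnight at 37 °C with drug plus LPS to stimulate PGE2. LPS-only controls gave maximum PGE2 and vehicle-only controls gave background. EDTA (0.3% final) then added and plasma collected and frozen. PGE2 measured by EIA, with samples diluted 1/1000.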

The species named for series [3] is Canis lupus familiaris. The series can be described thus: Selectivity for COX2 over COX1.
A short description of series [4]: Oral bioavailability in dog. Format: ADME, organism-based, Canis lupus familiaris. Particulars: in vivo.
A short description of series [5]: Half life in dog. Format: ADME, organism-based, Canis lupus familiaris. Particulars: in vivo.

Regarding `CS(=O)(=O)c1ccc(-n2nc(C(F)(F)F)cc2-c2ccc(-c3nccs3)cc2)nc1`, the IC50 worked out at 50 µM in series [1] and 0.21 µM in series [2]. In addition, the Ratio IC50 in series [3] amounted to 238.

As to `Cc1cc(-c2cc(C(F)(F)F)nn2-c2ccc(S(C)(=O)=O)cn2)ccc1-c1cscn1`, the IC50 in series [1] was 15.5 µM; in series [2], 0.09 µM. For the same compound, the Ratio IC50 in series [3] worked out at 172.

Regarding `CS(=O)(=O)c1ccc(-n2nc(C(F)(F)F)cc2-c2ccc(-c3ccco3)c(C(N)=O)c2)nc1`, the figures for the IC50 in series [1] and in series [2] were 2 µM and 0.41 µM, respectively. For the same compound, the Ratio IC50 in series [3] came out at 4.9.

In the case of `COC(=O)c1cc(-c2cc(C(F)(F)F)nn2-c2ccc(S(C)(=O)=O)cn2)ccc1-c1ccco1`, in series [2], the IC50 was over 0.5 µM.

As for `CS(=O)(=O)c1ccc(-n2nc(C(F)(F)F)cc2-c2ccc(-c3ccco3)c(C#N)c2)nc1`, the IC50 came out at 2 µM in series [1] and 0.013 µM in series [2]. For the same compound, the Ratio IC50 in series [3] turned out to be 154.

For the compound `Cc1cc(-c2cc(C(F)F)nn2-c2ccc(S(C)(=O)=O)cn2)ccc1-c1cscn1`, the IC50 in series [1] was 3.8 µM; in series [2] it was 0.019 µM. For the same compound, the Ratio IC50 in series [3] came out at 200.

On to `CS(=O)(=O)c1ccc(-n2nc(C(F)F)cc2-c2ccc(-c3ccco3)cc2)nc1`, for which the concentration for half-maximal inhibition (IC50) in series [1] was found to be 12 µM; in series [2] it was 0.13 µM. Also, the Ratio IC50 in series [3] worked out at 92.

Regarding `CS(=O)(=O)c1ccc(-n2nc(C(F)(F)F)cc2-c2ccc(-c3ccco3)c(Cl)c2)nc1`, the IC50 in series [1] was over 50 µM; in series [2], 0.012 µM. Also, the Ratio IC50 in series [3] is over 4170. Besides, in series [4], the bioavailability is 34%. Further, the half-life in series [5] is 16.4 h.

In series [2], `CS(=O)(=O)c1ccc(-n2nc(C(F)(F)F)cc2-c2cccc(-c3cscn3)c2)nc1` displayed an IC50 of over 0.5 µM.

For the compound `CS(=O)(=O)c1ccc(-n2nc(C(F)(F)F)cc2-c2ccc(-c3nccs3)c(C#N)c2)nc1`, the IC50 in series [1] worked out at 23.4 µM; in series [2], 0.11 µM. Also, the Ratio IC50 in series [3] worked out at 212.

Consider `CS(=O)(=O)c1ccc(-n2nc(C(F)(F)F)cc2-c2ccc(-c3cscn3)cc2)nc1`, for which the IC50 is over 50 µM in series [1] and 0.16 µM in series [2]. In addition, the Ratio IC50 in series [3] is over 313.

`Cc1cc(-c2cc(C(F)(F)F)nn2-c2ccc(S(C)(=O)=O)cn2)ccc1-c1cocn1`: the IC50 in series [1] came out at 12.7 µM; in series [2] it was 0.03 µM. Also, the Ratio IC50 in series [3] came to 487.

On to `Cc1cc(-c2cc(C(F)(F)F)nn2-c2ccc(S(C)(=O)=O)cn2)ccc1-c1ccco1`, for which the IC50 in series [1] turned out to be 3.4 µM; in series [2], 0.01 µM. The Ratio IC50 in series [3] was 340.

On to `CS(=O)(=O)c1ccc(-n2nc(C(F)(F)F)cc2-c2ccc(-c3ccco3)cc2)nc1`, for which the IC50 in series [1] was found to be 18.2 µM; in series [2] it was 0.02 µM. The Ratio IC50 in series [3] is 759.

`CS(=O)(=O)c1ccc(-n2nc(C(F)F)cc2-c2ccc(-c3ccco3)c(Cl)c2)nc1`: the values for the IC50 in series [1] and in series [2] were 5.5 µM and 0.01 µM, respectively. In series [3], the Ratio IC50 was found to be 550.

With `CS(=O)(=O)c1ccc(-n2nc(C(F)(F)F)cc2-c2ccc(-c3cncs3)cc2)nc1`, the results for the IC50 in series [1] and in series [2] were 2.7 µM and 0.18 µM, respectively. In addition, the Ratio IC50 in series [3] was 15.

In series [2], `Cc1scnc1-c1ccc(-c2cc(C(F)(F)F)nn2-c2ccc(S(C)(=O)=O)cn2)cc1` returned a concentration for half-maximal inhibition (IC50) of over 0.5 µM.

For `CS(=O)(=O)c1ccc(-n2nc(C(F)(F)F)cc2-c2ccc(-c3cscn3)c(Cl)c2)nc1`, the IC50 in series [1] is 16 µM; in series [2], under 0.05 µM. Moreover, in series [3], the Ratio IC50 was over 320.

As to `CS(=O)(=O)c1ccc(-n2nc(C(F)F)cc2-c2ccc(-c3ccco3)c(F)c2)nc1`, the IC50 in series [1] is 5 µM; in series [2], 0.06 µM. For the same compound, in series [3], the Ratio IC50 was 83.

On to `Cc1cc(-c2cc(C(F)(F)F)nn2-c2ccc(S(C)(=O)=O)cn2)ccc1-c1ncco1`, for which the IC50 in series [1] turned out to be 11.1 µM; in series [2], 0.065 µM. Moreover, the Ratio IC50 in series [3] came to 171.

On to `CS(=O)(=O)c1ccc(-n2nc(C(F)(F)F)cc2-c2ccc(-c3cscn3)cc2F)nc1`, for which the IC50 in series [1] was 22.7 µM; in series [2], 0.29 µM. Moreover, the Ratio IC50 in series [3] came out at 78.

As to `CS(=O)(=O)c1ccc(-n2nc(C(F)(F)F)cc2-c2ccc(-c3ccco3)c(F)c2)nc1`, the IC50 in series [1] is 27.9 µM; in series [2], 0.05 µM. The Ratio IC50 in series [3] is 558.

As usually defined, the IC50 is the midpoint of a concentration-inhibition curve. Read a high IC50 as lower potency. What is called bioavailability is dose-corrected exposure relative to a reference, in per cent. A low value points to little systemic uptake. For orientation: half-life means the time needed for the level to fall by half in the phase considered. Low readings indicate rapid decline, high ones slow decline.
